Format in all cases: ADME, organism-based
Holding throughout (set-up): dose 16 mg/kg, route intravenous
Common to all, as to settings: in vivo

Data set [1] can be described thus: Drug uptake in Wistar rat kidney proximal tubule S2 obtained after tissue digestion with 0.04% protease digestion for 2 hrs mins at 4 or 16 mg/kg, iv after 12 hrs post dose by light-microscopic immunocytochemistry. Summed up: (§1)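 Male Wistar rats (200–250 g) received a single tail-vein gentamicin dose (3 per time group), with saline-injected rats as controls. Under pentobarbital, rats were perfused with PBS, then 2% glutaraldehyde in 10 mM phosphate (pH 7.2), and kidneys postfixed overnight at 4°C. Paraffin sections (5 μm) were treated with 6% H₂O₂, 1.0% NaBH₄ and 1 N HCl, then protease at 30°C. Staining used rabbit anti-GM serum 1:5,000 (overnight, 4°C), then HRP anti-rabbit IgG with DAB.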

Data set [2] can be described thus: Drug uptake in Wistar rat kidney proximal tubule S1 obtained after tissue digestion with 0.04% protease digestion for 2 hrs mins at 4 or 16 mg/kg, iv after 12 hrs post dose by light-microscopic immunocytochemistry. Summed up: as §1
Data set [3] in a line: Drug uptake in Wistar rat kidney proximal tubule […] cells obtained after tissue digestion with 0.04% protease digestion for 15 mins at 4 or 16 mg/kg, iv after 12 hrs post dose by light-microscopic immunocytochemistry. The procedure, abridged: as §1
Data set [4] can be described thus: Drug uptake in Wistar rat kidney collecting duct cells obtained after tissue digestion with 0.04% protease digestion for 15 mins at 4 or 16 mg/kg, iv after 12 hrs post dose by light-microscopic immunocytochemistry. Summed up:
as §1

Data set [5] can be described thus: Drug uptake in cytoplasm of Wistar rat kidney distal tubule cells obtained after tissue digestion with 0.04% protease digestion for 15 mins at 4 or 16 mg/kg, iv after 12 hrs post dose by light-microscopic immunocytochemistry. The procedure, abridged: as §1
Data set [6] in a line: Drug uptake in Wistar rat Kidney endothelium cells obtained after tissue digestion with 0.04% protease digestion for 2 hrs mins at 4 or 16 mg/kg, iv after 1 hrs post dose by light-microscopic immunocytochemistry. The procedure, abridged: as §1
Data set [7] can be described thus: Drug uptake in Wistar rat Kidney endothelium cells obtained after tissue digestion with 0.04% protease digestion for 15 mins to 60 mins at 4 or 16 mg/kg, iv after 1 hrs post dose by light-microscopic immunocytochemistry. The procedure, abridged:
as §1

Data set [8] is described as follows: Drug uptake in Wistar rat Kidney endothelium cells obtained after tissue digestion with 0.04% protease digestion for 15 mins to 2 hrs mins at 4 or 16 mg/kg, iv after 12 hrs post dose by light-microscopic immunocytochemistry. The procedure, abridged: as §1
Data set [9] in a line: Drug uptake in Wistar rat Kidney glomeruli cells obtained after tissue digestion with 0.04% protease digestion for 15 mins to 2 hrs mins at 4 or 16 mg/kg, iv after 12 hrs post dose by light-microscopic immunocytochemistry. Summed up: as §1
The nature of data set [10]: Drug uptake in Wistar rat Kidney Henle's loop cells obtained after tissue digestion with 0.04% protease digestion for 15 mins to 2 hrs mins at 4 or 16 mg/kg, iv after 12 hrs post dose by light-microscopic immunocytochemistry. The procedure, abridged:
as §1

Data set [11] can be described thus: Drug uptake in Wistar rat kidney collecting duct cells obtained after tissue digestion with 0.04% protease digestion for 30 mins at 4 or 16 mg/kg, iv after 12 hrs post dose by light-microscopic immunocytochemistry. The procedure, abridged:
as §1

The nature of data set [12]: Drug uptake in Wistar rat kidney collecting duct cells obtained after tissue digestion with 0.04% protease digestion for 2 hrs at 4 or 16 mg/kg, iv after 12 hrs post dose by light-microscopic immunocytochemistry. The procedure, abridged:
as §1

Data set [13] is described as follows: Drug uptake in cytoplasm of Wistar rat kidney distal tubule cells obtained after tissue digestion with 0.04% protease digestion for 2 hrs at 4 or 16 mg/kg, iv after 12 hrs post dose by light-microscopic immunocytochemistry. The procedure, abridged: as §1
Data set [14] is described as follows: Drug uptake in nuclei of Wistar rat kidney distal tubule cells obtained after tissue digestion with 0.04% protease digestion for 15 mins at 4 or 16 mg/kg, iv after 12 hrs post dose by light-microscopic immunocytochemistry. Summed up: as §1

On to GENTAMICIN, for which the Drug uptake result is “Active” in data set [1]; “Active” in [2]; “Not Active” in data set [3]; “Active” in data set [4]; “Active” in data set [5]; “Not Active” in [6]. Moreover, the Drug uptake entry in data set [7] is listed as “Active”; in data set [8], “Not Active”; in data set [9], “Not Active”; in data set [10] it was “Not Active”; in data set [11], “Active”; in data set [12], “Not Active”. The Drug uptake result in [13] is given as “Not Active”; in [14], “Active”.

The values above are taken from ChEMBL document CHEMBL1671656, “Light-microscopic immunocytochemistry for gentamicin and its use for studying uptake of the drug in kidney” (Antimicrob Agents Chemother, 2009).
